Measurements: paper PMC5624728 (Journal of pharmaceutical innovation, 2017)
Values after ≈ are worked out from the molar mass of the structure shown. Values joined by “and” are separate entries in the source; they are usually repeats but may differ in a detail not shown here. Identical values can stand only once. Like-named read-outs stand apart in the source and are kept apart here.

Assays:
[1] = Solubility of CSIC in acetonitrile, water and water/acetonitrile; type: physicochemical; settings: room temperature, 5 days
[2] = pH stability of CSIC in solution; type: physicochemical
[3] = Oxidation stability; type: physicochemical; settings: 3% H2O2, room temperature, up to 10 days
Procedure, shortened: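 Test compound dissolved at 100 μg/mL final in 40% (v/v) aqueous acetonitrile containing 3% H2O2. Kept at room temperature. Aliquots taken at set intervals up to 10 days. Drug content quantified by HPLC (flow 1.4 mL/min). Results given as mean ± standard deviation.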

[4] = Photolysis stability; type: physicochemical
Procedure, shortened: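 Half of each group was foil-wrapped as the dark control. All were held at 30 °C/65% RH under fluorescent light (2 × 20 watts) for 12 days. Aliquots at set times were assayed by HPLC. Light versus dark was compared by a repeated-measures mixed model with pairwise comparisons.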

[5] = CSIC solubility in cosolvent matrixes; type: physicochemical
[6] = 25 °C/60% RH and 65 °C, at least 10 days, 40% acetonitrile
[7] = system: HEC-1A human endometrial epithelial cells; settings: 24 h exposure, MTT
[8] = system: J774A.1 mouse macrophage cells; settings: J774A.1, 24 h exposure, MTT
[9] = system: HIV-1; settings: antiviral EC50; cited from earlier work
[10] = system: NNRTI resistance mutation K103N; settings: compared to other NNRTIs; cited from earlier work
[11] = system: HIV-1 RT; settings: tight-binding inhibitor; cited from earlier work

For `NC(=O)c1[nH]c2ccc(Cl)cc2c1S(=O)(=O)c1ccccc1` [CSIC, 5-chloro-3-[phenylsulfonyl] indole-2-carboxamide], the Solubility ([1]; 40% (v/v) acetonitrile) was 0.36 mg/mL and 1.1 mM, the Solubility ([1]; 100% acetonitrile) was 1.7 mg/mL and 5.1 mM and the Solubility ([1]; water) was 0.0014 mg/mL and 4.3 μM. The drug loss ([2]; all pH conditions (1.2-10), at least 10 days, room temperature) was < 5%, the “drug detected compared to time zero” value ([2]; all pH conditions, each time point up to 10 days) was “more than 95%” and the drug loss [3] was 20%. For the same compound, the “stability stored in the dark” value ([4]; dark, 30 °C/65% RH, at least 12 days) was “stable”, the “decline of drug concentration” value ([4]; fluorescent light source (2 × 20 watts), 12 days) was 4% and the Solubility ([5]; S1: PEG 400 0%, propylene glycol 50%, glycerin 50%) was 5.23 mg/mL (≈ 15.6 mM). It also gave a Solubility ([5]; S2: PEG 400 12.5%, propylene glycol 37.5%, glycerin 50%) of 10.60 mg/mL (≈ 31.7 mM), a Solubility ([5]; S3: PEG 400 12.5%, propylene glycol 50%, glycerin 37.5%) of 12.85 mg/mL (≈ 38.4 mM) and a Solubility ([5]; S4: PEG 400 25%, propylene glycol 25%, glycerin 50%) of 12.85 mg/mL (≈ 38.4 mM). It also gave a Solubility ([5]; S5: PEG 400 25%, propylene glycol 37.5%, glycerin 37.5%) of 17.08 mg/mL (≈ 51 mM), a Solubility ([5]; S6: PEG 400 25%, propylene glycol 50%, glycerin 25%) of 19.99 mg/mL (≈ 59.7 mM) and a Solubility ([5]; S7: PEG 400 37.5%, propylene glycol 12.5%, glycerin 50%) of 20.46 mg/mL (≈ 61.1 mM). For the same compound, the Solubility ([5]; S8: PEG 400 37.5%, propylene glycol 25%, glycerin 37.5%) was 21.81 mg/mL (≈ 65.1 mM), the Solubility ([5]; S9: PEG 400 37.5%, propylene glycol 37.5%, glycerin 25%) was 24.63 mg/mL (≈ 73.6 mM) and the Solubility ([5]; S10: PEG 400 37.5%, propylene glycol 50%, glycerin 12.5%) was 22.59 mg/mL (≈ 67.5 mM). For the same compound, the Solubility ([5]; S11: PEG 400 50%, propylene glycol 0%, glycerin 50%) was 22.86 mg/mL (≈ 68.3 mM), the Solubility ([5]; S12: PEG 400 50%, propylene glycol 12.5%, glycerin 37.5%) was 23.67 mg/mL (≈ 70.7 mM) and the Solubility ([5]; S13: PEG 400 50%, propylene glycol 25%, glycerin 25%) was 24.31 mg/mL (≈ 72.6 mM). The Solubility ([5]; S14: PEG 400 50%, propylene glycol 37.5%, glycerin 12.5%) was 28.21 mg/mL (≈ 84.3 mM), the Solubility ([5]; S15: PEG 400 50%, propylene glycol 50%, glycerin 0%) was 28.64 mg/mL (≈ 85.5 mM) and the Solubility ([5]; S16: PEG 400:propylene glycol:glycerin 10:2:4 (PEG 400 62.5%)) was 22.7 mg/mL (≈ 67.8 mM). For the same compound, the Solubility ([5]; S17: PEG 400:propylene glycol:glycerin 10:3:3 (PEG 400 62.5%)) was 20.7 mg/mL (≈ 61.8 mM), the Solubility ([5]; S18: PEG 400:propylene glycol:glycerin 10:4:2 (PEG 400 62.5%), i.e. 5:2:1 w/w/w) was 30.2 mg/mL (≈ 90.2 mM) and the Solubility ([5]; S19: PEG 400:propylene glycol:glycerin 6:1:1 (PEG 400 75%)) was 29.1 mg/mL (≈ 86.9 mM). The Solubility ([5]; S20: PEG 400:propylene glycol:glycerin 3:1:0 (PEG 400 75%)) was 28.8 mg/mL (≈ 86 mM), the “log P” value was ~ 3 and the “Log P” value (1:1 (v/v) octanol/water) was 3.72. For the same compound, the “Log P” value (1:2 (v/v) octanol/water) was 3.72, the “Log P” value (2:1 (v/v) octanol/water) was 3.69 and the “drug concentration over time” value [6] was “remained unchanged”. The “50% cytotoxic concentration (CC50)” value [7] was “greater than 5 μg/mL”, the “50% cytotoxic concentration (CC50)” value [8] was “greater than 5 μg/mL” and the EC50 [9] was ~1 nM and 1 nM. For the same compound, the “activity against K103N” value [10] was “retaining good activity” and the “binding and dissociation behaviour” value [11] was “binds rapidly but then dissociates very slowly”.
